# Test results published in ChEMBL document CHEMBL1152990, “The mechanism of action of beta-D-2'-deoxy-2'-fluoro-2'-C-methylcytidine involves a second metabolic pathway leading to beta-D-2'-deoxy-2'-fluoro-2'-C-methyluridine 5'-triphosphate, a potent inhibitor of the hepatitis C virus RNA-dependent RNA polymerase” (Antimicrob Agents Chemother, 2008).
# Experiments:
# Hepatocyte [1] = test: Metabolic stability in human hepatocytes assessed as PSI-6130 triphosphate half life at 2 uM
# Hepatitis C virus [2] = test: Antiviral activity against HCV harboring NS5B polymerase S282T mutation infected in human HuH7 cells assessed as inhibition of viral RNA replication after 4 days by replicon assay in presence of 100 uM DCTD inhibitor zedularine; type: functional, Hepacivirus hominis; conditions: Huh-7, 96 h
# Procedure, shortened: (§1)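 Huh-7 clone A subgenomic replicon cells carrying NS5B S282T (selected by serial passage with 2′-C-methyladenosine) were seeded at 1,500 cells/well without G418. Threefold compound dilutions were added alone or with 100 μM zebularine, followed by 4 days at 37°C, 5% CO2. Replicon RNA was quantified by single-step multiplex RT-PCR, and activity was taken as ΔCT versus the no-drug control to give EC90.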
# Hepatitis C virus [3] = test: Antiviral activity against wild type HCV infected in human HuH7 cells assessed as inhibition of viral RNA replication after 4 days by replicon assay in presence of 100 uM DCTD inhibitor zedularine; type: functional, Hepacivirus hominis; conditions: Huh-7, 96 h
# Procedure, shortened: (§2)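 Clone A Huh-7 replicon cells at 1,500 cells/well, without G418. Threefold serial compound dilutions were given with or without 100 μM zebularine, for 4 days at 37°C in 5% CO2. Replicon RNA was quantified by single-step multiplex RT-PCR, and activity was taken as ΔCT relative to the no-drug control.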
# Hepatitis C virus [4] = test: Antiviral activity against HCV harboring NS5B polymerase S282T mutation infected in human HuH7 cells assessed as inhibition of viral RNA replication after 4 days by replicon assay in absence of DCTD inhibitor zedularine; type: functional, Hepacivirus hominis; conditions: Huh-7, 96 h
# Procedure, shortened: as §1
# Hepatitis C virus [5] = test: Antiviral activity against wild type HCV infected in human HuH7 cells assessed as inhibition of viral RNA replication after 4 days by replicon assay in absence of DCTD inhibitor zedularine; type: functional, Hepacivirus hominis; conditions: Huh-7, 96 h
# Procedure, shortened: as §2
# Hepatitis C virus [6] = test: Ratio of EC90 for wild type HCV in viral replicon RNA-containing human HuH7 cells in absence of zedularine to EC90 wild type HCV in viral replicon RNA-containing human HuH7 cells in presence of zedularine; type: functional, Hepacivirus hominis, Huh-7
# Procedure, shortened: as §2
# Hepatocyte [7] = test: Metabolic stability in human hepatocytes assessed as RO2433 triphosphate half life at 2 uM; type: ADME, cell-based, Liver
# [8] = molecular target: RNA-directed RNA polymerase (Hepacivirus hominis, UniProt O39930, S282T); test: Inhibition of HCV NS5B polymerase S282T mutant assessed as incorporation of [alpha32P]UTP into newly synthesized RNA by liquid scintillation counting
# Procedure, shortened: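 S282T NS5B (C-terminal Δ21, E. coli-expressed) de novo RNA synthesis on an unprimed minus-IRES template at 27°C in 50 mM HEPES pH 7.5 with 5 mM MgCl2 and 2 mM DTT. CTP, ATP and GTP were fixed at 10, 100 and 100 μM, and 32P-UTP and inhibitor were varied. Timed aliquots were quenched with EDTA/NaCl/citrate stop solution. Steady-state competitive inhibition gave the Ki.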
# [9] = Inhibition of wild type HCV NS5B polymerase assessed as incorporation of [alpha32P]UTP into newly synthesized RNA by liquid scintillation counting; parameters: species or system Hepacivirus hominis
# Procedure, shortened: (§3)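 De novo RNA synthesis by NS5B lacking 21 C-terminal residues, in 50 mM HEPES pH 7.5 with 5 mM MgCl2 and 2 mM DTT at 27°C. Template was unprimed minus-IRES RNA, 2.8 μg each of enzyme and template. CTP 10 μM, ATP and GTP 100 μM; 32P-UTP and inhibitor were varied. Aliquots were quenched with EDTA/NaCl/citrate.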
# [10] = Activity of wild type HCV NS5B polymerase; parameters: species or system Hepacivirus hominis
# Procedure, shortened: as §3
# Hepatocyte [11] = test: Metabolic stability in human hepatocytes assessed as RO2433 triphosphate half life at 2 uM
# [12] = Drug metabolism in HCV subgenomic replicon RNA-containing human HuH7 cells assessed as RO2433 nucleotide triphosphate level per 10 '6 cells at 5 uM after 48 hrs by HPLC analysis in presence of 100 uM DCTD inhibitor zedularine; type: ADME, cell-based; conditions: huh-7, 48 h
# Procedure, shortened: (§4)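 Clone A Huh-7 replicon cells were grown overnight in DMEM with 10% FBS. They were then exposed to 5 μM [3H]PSI-6130 with 0, 50 or 100 μM zebularine for 48 h at 37°C. Cells were washed, trypsinized, counted and extracted in cold 60% methanol. Nucleotides were separated by SAX HPLC (0–100% buffer B over 90 min) with radiometric flow detection.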
# [13] = Drug metabolism in HCV subgenomic replicon RNA-containing human HuH7 cells assessed as PSI-6130 nucleotide diphosphate level per 10 '6 cells at 5 uM after 48 hrs by HPLC analysis in presence of 100 uM DCTD inhibitor zedularine; type: ADME, cell-based; conditions: huh-7, 48 h
# Procedure, shortened: as §4
# [14] = Drug metabolism in HCV subgenomic replicon RNA-containing human HuH7 cells assessed as RO2433 nucleotide monophosphate level per 10 '6 cells at 5 uM after 48 hrs by HPLC analysis in absence of DCTD inhibitor zedularine; type: ADME, cell-based; conditions: huh-7, 48 h
# Procedure, shortened: as §4
# [15] = Drug metabolism in HCV subgenomic replicon RNA-containing human HuH7 cells assessed as RO2433 nucleotide diphosphate level per 10 '6 cells at 5 uM after 48 hrs by HPLC analysis in presence of 50 uM DCTD inhibitor zedularine; type: ADME, cell-based; conditions: huh-7, 48 h
# Procedure, shortened: as §4
# [16] = Drug metabolism in HCV subgenomic replicon RNA-containing human HuH7 cells assessed as PSI-6130 nucleotide diphosphate level per 10 '6 cells at 5 uM after 48 hrs by HPLC analysis in absence of DCTD inhibitor zedularine; type: ADME, cell-based; conditions: huh-7, 48 h
# Procedure, shortened: as §4
# [17] = Drug metabolism in HCV subgenomic replicon RNA-containing human HuH7 cells assessed as PSI-6130 nucleotide triphosphate level per 10 '6 cells at 5 uM after 48 hrs by HPLC analysis in presence of 50 uM DCTD inhibitor zedularine; type: ADME, cell-based; conditions: huh-7, 48 h
# Procedure, shortened: as §4
# [18] = Drug metabolism in HCV subgenomic replicon RNA-containing human HuH7 cells assessed as PSI-6130 nucleotide diphosphate level per 10 '6 cells at 5 uM after 48 hrs by HPLC analysis in presence of 50 uM DCTD inhibitor zedularine; type: ADME, cell-based; conditions: huh-7, 48 h
# Procedure, shortened: as §4
# [19] = Drug metabolism in HCV subgenomic replicon RNA-containing human HuH7 cells assessed as PSI-6130 nucleotide monophosphate level per 10 '6 cells at 5 uM after 48 hrs by HPLC analysis in presence of 50 uM DCTD inhibitor zedularine; type: ADME, cell-based; conditions: huh-7, 48 h
# Procedure, shortened: as §4
# [20] = Drug metabolism in HCV subgenomic replicon RNA-containing human HuH7 cells assessed as RO2433 nucleotide diphosphate level per 10 '6 cells at 5 uM after 48 hrs by HPLC analysis in absence of DCTD inhibitor zedularine; type: ADME, cell-based; conditions: huh-7, 48 h
# Procedure, shortened: as §4
# [21] = Cytotoxicity against HCV subgenomic replicon RNA-containing human HuH7 cells at > 400 uM; type: cell-based; conditions: huh-7
# [22] = Drug metabolism in HCV subgenomic replicon RNA-containing human HuH7 cells assessed as RO2433 nucleotide monophosphate level per 10 '6 cells at 5 uM after 48 hrs by HPLC analysis in presence of 100 uM DCTD inhibitor zedularine; type: ADME, cell-based; conditions: huh-7, 48 h
# Procedure, shortened: as §4
# [23] = Drug metabolism in HCV subgenomic replicon RNA-containing human HuH7 cells assessed as RO2433 nucleotide triphosphate level per 10 '6 cells at 5 uM after 48 hrs by HPLC analysis in absence of DCTD inhibitor zedularine; type: ADME, cell-based; conditions: huh-7, 48 h
# Procedure, shortened: as §4
# [24] = Drug metabolism in HCV subgenomic replicon RNA-containing human HuH7 cells assessed as PSI-6130 nucleotide triphosphate level per 10 '6 cells at 5 uM after 48 hrs by HPLC analysis in absence of DCTD inhibitor zedularine; type: ADME, cell-based; conditions: huh-7, 48 h
# Procedure, shortened: as §4
# [25] = Drug metabolism in HCV subgenomic replicon RNA-containing human HuH7 cells assessed as PSI-6130 nucleotide monophosphate level per 10 '6 cells at 5 uM after 48 hrs by HPLC analysis in absence of DCTD inhibitor zedularine; type: ADME, cell-based; conditions: huh-7, 48 h
# Procedure, shortened: as §4
# [26] = Drug metabolism in HCV subgenomic replicon RNA-containing human HuH7 cells assessed as PSI-6130 nucleotide triphosphate level per 10 '6 cells at 5 uM after 48 hrs by HPLC analysis in presence of 100 uM DCTD inhibitor zedularine; type: ADME, cell-based; conditions: huh-7, 48 h
# Procedure, shortened: as §4
# [27] = Drug metabolism in HCV subgenomic replicon RNA-containing human HuH7 cells assessed as RO2433 nucleotide diphosphate level at 5 uM after 48 hrs by HPLC analysis in presence of 100 uM DCTD inhibitor zedularine; type: ADME, cell-based; conditions: huh-7, 48 h
# Procedure, shortened: as §4
# Hepatitis C virus [28] = test: Antiviral activity against wild type HCV infected in human HuH7 cells assessed as inhibition of viral RNA replication after 4 days by replicon assay; type: functional, Hepacivirus hominis; conditions: Huh-7, 96 h
# Procedure, shortened: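 Wild-type HCV subgenomic replicon Huh-7 cells (clone A) were plated at 1,500 cells/well in G418-free medium with threefold serial compound dilutions and incubated for 4 days at 37°C, 5% CO2. Replicon RNA was extracted and measured by single-step multiplex RT-PCR. Activity was calculated as the CT shift from the no-drug control, with EC90 derived.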
# [29] = Drug metabolism in HCV subgenomic replicon RNA-containing human HuH7 cells assessed as RO2433 nucleotide triphosphate level per 10 '6 cells at 5 uM after 48 hrs by HPLC analysis in presence of 50 uM DCTD inhibitor zedularine; type: ADME, cell-based; conditions: huh-7, 48 h
# Procedure, shortened: as §4
# [30] = Drug metabolism in HCV subgenomic replicon RNA-containing human HuH7 cells assessed as PSI-6130 nucleotide monophosphate level per 10 '6 cells at 5 uM after 48 hrs by HPLC analysis in presence of 100 uM DCTD inhibitor zedularine; type: ADME, cell-based; conditions: huh-7, 48 h
# Procedure, shortened: as §4
# [31] = Drug metabolism in HCV subgenomic replicon RNA-containing human HuH7 cells assessed as RO2433 nucleotide monophosphate level per 10 '6 cells at 5 uM after 48 hrs by HPLC analysis in presence of 50 uM DCTD inhibitor zedularine; type: ADME, cell-based; conditions: huh-7, 48 h
# Procedure, shortened: as §4
# Chain of RNA-directed RNA polymerase (O39930 entry or part of it S282T): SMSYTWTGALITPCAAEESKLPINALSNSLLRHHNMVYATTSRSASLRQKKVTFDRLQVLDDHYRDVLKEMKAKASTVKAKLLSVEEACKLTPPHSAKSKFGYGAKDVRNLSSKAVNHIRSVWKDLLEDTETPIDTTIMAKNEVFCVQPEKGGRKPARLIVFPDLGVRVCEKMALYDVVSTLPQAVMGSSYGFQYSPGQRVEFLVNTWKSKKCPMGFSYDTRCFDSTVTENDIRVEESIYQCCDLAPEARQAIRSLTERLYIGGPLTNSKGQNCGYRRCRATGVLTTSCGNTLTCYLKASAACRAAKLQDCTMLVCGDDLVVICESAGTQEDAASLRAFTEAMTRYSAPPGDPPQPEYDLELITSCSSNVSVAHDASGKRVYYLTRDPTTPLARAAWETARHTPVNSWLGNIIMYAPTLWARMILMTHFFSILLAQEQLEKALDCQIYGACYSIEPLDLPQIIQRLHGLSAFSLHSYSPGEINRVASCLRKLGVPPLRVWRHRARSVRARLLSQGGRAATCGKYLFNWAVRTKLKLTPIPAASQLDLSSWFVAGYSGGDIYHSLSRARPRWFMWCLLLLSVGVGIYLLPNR
smiles,measurement,setting,value
C[C@@]1(F)[C@H](O)[C@@H](CO)O[C@H]1n1ccc(N)nc1=O,t1/2,Hepatocyte [1],4.7 h
same,EC90,Hepatitis C virus [2],8.9 µM
same,EC90,Hepatitis C virus [3],2.1 µM
same,EC90,Hepatitis C virus [4],23.8 µM
same,EC90,Hepatitis C virus [5],4.9 µM
same,Ratio,Hepatitis C virus [6],2.3
C[C@@]1(F)[C@H](O)[C@@H](CO)O[C@H]1n1ccc(=O)[nH]c1=O,Activity,Hepatocyte [7],Not Active
same,EC90,Hepatitis C virus [5],> 100 µM
COC(=O)[C@H](C)NP(=O)(OC[C@H]1O[C@@H](n2ccc(=O)[nH]c2=O)[C@](C)(F)[C@@H]1O)Oc1ccccc1 (stereo partly specified),EC90,Hepatitis C virus [4],34.7 µM
same,EC90,Hepatitis C virus [5],1.6 µM
C[C@@]1(F)[C@H](O)[C@@H](COP(=O)(O)OP(=O)(O)OP(=O)(O)O)O[C@H]1n1ccc(=O)[nH]c1=O [GS-461203],Ki,[8],22 µM
same,Ki,[9],0.42 µM
same,Km,[10],0.068 µM
same,t1/2,Hepatocyte [11],38 h
C[C@@]1(F)[C@H](O)[C@@H](COP(=O)(O)OP(=O)(O)OP(=O)(O)O)O[C@H]1n1ccc(N)nc1=O [PSI-6130-TP],Ki,[8],0.31 µM
same,Ki,[9],0.059 µM
O=c1ncccn1[C@@H]1O[C@H](CO)[C@@H](O)[C@H]1O [ZEBULARINE],Activity,[12],3.53 pmol
same,Activity,[13],6.61 pmol
same,Activity,[14],0.79 pmol
same,Activity,[15],1.33 pmol
same,Activity,[16],3.3 pmol
same,Activity,[17],28.62 pmol
same,Activity,[18],5.48 pmol
same,Activity,[19],1.04 pmol
same,Activity,[20],4.79 pmol
same,Activity,[21],50%
same,Activity,[22],0.22 pmol
same,Activity,[23],11.51 pmol
same,Activity,[24],11.53 pmol
same,Activity,[25],0.65 pmol
same,Activity,[26],31.74 pmol
same,Activity,[27],0.88 pmol
same,EC90,Hepatitis C virus [28],> 400 µM
same,Activity,[29],5.62 pmol
same,Activity,[30],1.26 pmol
same,Activity,[31],0.27 pmol
